Series [1] is described as follows: Selectivity ratio of IC50 for rabbit voltage-dependent L-type calcium channel Cav1.2alpha-1C to IC50 for rat voltage-dependent L-type calcium channel Cav1.3alpha-1D.
Series [2] addresses T1, Voltage-dependent L-type calcium channel subunit alpha-1C (Oryctolagus cuniculus, UniProt P15381). The series is described as follows: Antagonist activity at rabbit voltage-dependent L-type calcium channel Cav1.2alpha-1C expressed in HEK293 cells by FLIPR assay. Type of series: cell-based. The procedure, abridged:
(§1)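 HEK293 lines stably expressing rat CaV1.3α1D or rabbit CaV1.2α1C, with rat CaVβ3 and rat CaVα2δ-1 cDNAs used in construction. Calcium influx was read by Fluo-8 fluorescence on a FLIPR Tetra. […] The selectivity ratio is CaV1.3 IC50 over CaV1.2 IC50.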

Series [3] deals with Voltage-dependent L-type calcium channel subunit alpha-1D (Rattus norvegicus, UniProt P27732). Briefly: Antagonist activity at rat voltage-dependent L-type calcium channel Cav1.3alpha-1D expressed in HEK293 cells by FLIPR assay. Type of series: cell-based. In outline: as §1
Series [4] is described as follows: Selectivity ratio of inhibition for rat voltage-dependent L-type calcium channel Cav1.3alpha-1D to inhibition for rabbit voltage-dependent L-type calcium channel Cav1.2alpha-1C at 0.3 uM.
The nature of series [5]: Selectivity ratio of IC50 for rat voltage-dependent L-type calcium channel Cav1.3alpha-1D to IC50 for rabbit voltage-dependent L-type calcium channel Cav1.2alpha-1C. The procedure, abridged: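 HEK293 lines stably expressing rat CaV1.3α1D or rabbit CaV1.2α1C, with rat CaVβ3 and rat CaVα2δ-1 cDNAs used in construction. Calcium influx was read by Fluo-8 fluorescence on a FLIPR Tetra. The selectivity ratio is CaV1.3 IC50 over CaV1.2 IC50.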

Series [6] addresses T1, Voltage-dependent L-type calcium channel subunit alpha-1C. The series is described as follows: Antagonist activity at rabbit voltage-dependent L-type calcium channel Cav1.2alpha-1C expressed in HEK293 cells assessed as inhibition of end barium current at 1 to 10 uM by whole-cell patch-clamp electrophysiology technique. Type of series: cell-based. The procedure, abridged: (§2)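 Stably transfected HEK293 cells were held on poly-D-lysine coverslips for 24–48 h at 37 °C, then whole-cell voltage-clamped. External solution (mM): 140 NaCl, 1 MgCl2, 10 BaCl2, 10 HEPES, 10 dextrose, 10 sucrose, 20 CsCl, pH 7.4. Ba2+ currents were evoked by a 100 ms step from −80 to 0 mV. Compound was perfused at 1 or 10 µM from a DMSO stock. Percent inhibition of peak current or of end current (last 50 ms) was taken, n = 5, as the median.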
A general note: The patch-clamp technique gives a direct electrical read-out from membranes.

The target in series [7] is Voltage-dependent L-type calcium channel subunit alpha-1D (Rattus norvegicus) (UniProt P27732). The series is described as follows: Antagonist activity at rat voltage-dependent L-type calcium channel Cav1.3alpha-1D expressed in HEK293 cells assessed as inhibition of peak barium current at 1 to 10 uM by whole-cell patch-clamp electrophysiology technique. Type of series: cell-based. In outline: as §2

Series [8] concerns the target T1, Voltage-dependent L-type calcium channel subunit alpha-1C. Briefly: Antagonist activity at rabbit voltage-dependent L-type calcium channel Cav1.2alpha-1C expressed in HEK293 cells assessed as inhibition of peak barium current at 1 to 10 uM by whole-cell patch-clamp electrophysiology technique. Type of series: cell-based. In outline: as §2
In series [9] the target is Voltage-dependent L-type calcium channel subunit alpha-1D (Rattus norvegicus) (UniProt P27732). Briefly: Antagonist activity at rat voltage-dependent L-type calcium channel Cav1.3alpha-1D expressed in HEK293 cells assessed as inhibition of end barium current at 1 to 10 uM by whole-cell patch-clamp electrophysiology technique. Type of series: cell-based. In outline:
as §2

Each structure is given as a SMILES string. Activity calls are given as the source filed them. No cut-off for these calls is given here.

T1 sequence (P15381 whole entry): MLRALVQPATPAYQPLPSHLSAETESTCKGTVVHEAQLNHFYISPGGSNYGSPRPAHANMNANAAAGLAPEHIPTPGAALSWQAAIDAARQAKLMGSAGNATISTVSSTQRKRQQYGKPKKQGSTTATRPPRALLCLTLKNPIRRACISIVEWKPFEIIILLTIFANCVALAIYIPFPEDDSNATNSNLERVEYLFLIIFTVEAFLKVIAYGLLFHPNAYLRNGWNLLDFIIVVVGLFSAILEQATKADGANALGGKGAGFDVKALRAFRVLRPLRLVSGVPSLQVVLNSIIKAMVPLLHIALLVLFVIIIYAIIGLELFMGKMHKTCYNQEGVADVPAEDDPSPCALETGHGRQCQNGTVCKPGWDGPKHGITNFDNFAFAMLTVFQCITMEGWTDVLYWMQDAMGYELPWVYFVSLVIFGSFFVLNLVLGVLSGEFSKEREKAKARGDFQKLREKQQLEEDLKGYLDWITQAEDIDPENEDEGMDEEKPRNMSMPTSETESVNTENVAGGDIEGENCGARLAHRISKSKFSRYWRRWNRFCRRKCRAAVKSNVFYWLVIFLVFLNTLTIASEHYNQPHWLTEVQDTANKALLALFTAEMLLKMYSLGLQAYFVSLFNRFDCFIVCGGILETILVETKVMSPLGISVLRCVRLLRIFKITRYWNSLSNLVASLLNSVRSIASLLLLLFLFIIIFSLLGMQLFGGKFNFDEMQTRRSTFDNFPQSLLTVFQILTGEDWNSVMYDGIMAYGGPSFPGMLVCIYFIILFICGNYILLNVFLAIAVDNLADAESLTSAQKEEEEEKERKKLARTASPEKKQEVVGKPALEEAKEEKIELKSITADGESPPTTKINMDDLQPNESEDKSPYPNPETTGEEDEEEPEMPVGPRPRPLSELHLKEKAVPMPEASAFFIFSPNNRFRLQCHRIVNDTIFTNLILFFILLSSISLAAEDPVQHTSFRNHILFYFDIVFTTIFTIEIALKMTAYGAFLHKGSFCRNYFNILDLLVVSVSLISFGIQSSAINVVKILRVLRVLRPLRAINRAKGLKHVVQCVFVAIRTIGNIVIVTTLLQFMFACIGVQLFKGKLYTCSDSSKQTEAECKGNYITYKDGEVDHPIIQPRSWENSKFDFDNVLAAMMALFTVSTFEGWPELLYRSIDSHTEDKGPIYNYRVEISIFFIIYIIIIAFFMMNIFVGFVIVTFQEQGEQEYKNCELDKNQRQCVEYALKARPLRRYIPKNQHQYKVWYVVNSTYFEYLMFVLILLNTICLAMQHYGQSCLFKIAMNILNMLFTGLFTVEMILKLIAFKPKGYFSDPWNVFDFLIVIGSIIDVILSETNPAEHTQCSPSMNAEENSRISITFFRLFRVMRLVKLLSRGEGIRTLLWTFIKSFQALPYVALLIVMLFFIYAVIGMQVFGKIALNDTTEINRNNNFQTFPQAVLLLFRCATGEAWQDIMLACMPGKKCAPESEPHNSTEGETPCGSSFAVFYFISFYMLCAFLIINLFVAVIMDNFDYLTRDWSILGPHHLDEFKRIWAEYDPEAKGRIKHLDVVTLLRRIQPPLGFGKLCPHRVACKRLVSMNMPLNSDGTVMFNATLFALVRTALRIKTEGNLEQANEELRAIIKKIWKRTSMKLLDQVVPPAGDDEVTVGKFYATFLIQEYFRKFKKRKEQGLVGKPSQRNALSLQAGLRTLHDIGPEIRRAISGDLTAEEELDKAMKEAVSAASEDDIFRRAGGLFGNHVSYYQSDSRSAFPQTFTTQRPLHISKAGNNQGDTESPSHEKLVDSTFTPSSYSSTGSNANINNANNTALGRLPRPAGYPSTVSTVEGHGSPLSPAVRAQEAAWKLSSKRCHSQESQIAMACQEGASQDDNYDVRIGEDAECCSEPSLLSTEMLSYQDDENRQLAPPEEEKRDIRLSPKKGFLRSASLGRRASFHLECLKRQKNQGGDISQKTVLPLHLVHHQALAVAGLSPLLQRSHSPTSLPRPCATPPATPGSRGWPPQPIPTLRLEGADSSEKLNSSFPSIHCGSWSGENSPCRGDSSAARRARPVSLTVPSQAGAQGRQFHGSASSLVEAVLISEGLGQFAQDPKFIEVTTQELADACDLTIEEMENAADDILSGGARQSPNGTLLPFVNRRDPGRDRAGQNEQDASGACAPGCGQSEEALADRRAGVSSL
Voltage-dependent L-type calcium channel subunit alpha-1D, sequence (P27732 whole entry): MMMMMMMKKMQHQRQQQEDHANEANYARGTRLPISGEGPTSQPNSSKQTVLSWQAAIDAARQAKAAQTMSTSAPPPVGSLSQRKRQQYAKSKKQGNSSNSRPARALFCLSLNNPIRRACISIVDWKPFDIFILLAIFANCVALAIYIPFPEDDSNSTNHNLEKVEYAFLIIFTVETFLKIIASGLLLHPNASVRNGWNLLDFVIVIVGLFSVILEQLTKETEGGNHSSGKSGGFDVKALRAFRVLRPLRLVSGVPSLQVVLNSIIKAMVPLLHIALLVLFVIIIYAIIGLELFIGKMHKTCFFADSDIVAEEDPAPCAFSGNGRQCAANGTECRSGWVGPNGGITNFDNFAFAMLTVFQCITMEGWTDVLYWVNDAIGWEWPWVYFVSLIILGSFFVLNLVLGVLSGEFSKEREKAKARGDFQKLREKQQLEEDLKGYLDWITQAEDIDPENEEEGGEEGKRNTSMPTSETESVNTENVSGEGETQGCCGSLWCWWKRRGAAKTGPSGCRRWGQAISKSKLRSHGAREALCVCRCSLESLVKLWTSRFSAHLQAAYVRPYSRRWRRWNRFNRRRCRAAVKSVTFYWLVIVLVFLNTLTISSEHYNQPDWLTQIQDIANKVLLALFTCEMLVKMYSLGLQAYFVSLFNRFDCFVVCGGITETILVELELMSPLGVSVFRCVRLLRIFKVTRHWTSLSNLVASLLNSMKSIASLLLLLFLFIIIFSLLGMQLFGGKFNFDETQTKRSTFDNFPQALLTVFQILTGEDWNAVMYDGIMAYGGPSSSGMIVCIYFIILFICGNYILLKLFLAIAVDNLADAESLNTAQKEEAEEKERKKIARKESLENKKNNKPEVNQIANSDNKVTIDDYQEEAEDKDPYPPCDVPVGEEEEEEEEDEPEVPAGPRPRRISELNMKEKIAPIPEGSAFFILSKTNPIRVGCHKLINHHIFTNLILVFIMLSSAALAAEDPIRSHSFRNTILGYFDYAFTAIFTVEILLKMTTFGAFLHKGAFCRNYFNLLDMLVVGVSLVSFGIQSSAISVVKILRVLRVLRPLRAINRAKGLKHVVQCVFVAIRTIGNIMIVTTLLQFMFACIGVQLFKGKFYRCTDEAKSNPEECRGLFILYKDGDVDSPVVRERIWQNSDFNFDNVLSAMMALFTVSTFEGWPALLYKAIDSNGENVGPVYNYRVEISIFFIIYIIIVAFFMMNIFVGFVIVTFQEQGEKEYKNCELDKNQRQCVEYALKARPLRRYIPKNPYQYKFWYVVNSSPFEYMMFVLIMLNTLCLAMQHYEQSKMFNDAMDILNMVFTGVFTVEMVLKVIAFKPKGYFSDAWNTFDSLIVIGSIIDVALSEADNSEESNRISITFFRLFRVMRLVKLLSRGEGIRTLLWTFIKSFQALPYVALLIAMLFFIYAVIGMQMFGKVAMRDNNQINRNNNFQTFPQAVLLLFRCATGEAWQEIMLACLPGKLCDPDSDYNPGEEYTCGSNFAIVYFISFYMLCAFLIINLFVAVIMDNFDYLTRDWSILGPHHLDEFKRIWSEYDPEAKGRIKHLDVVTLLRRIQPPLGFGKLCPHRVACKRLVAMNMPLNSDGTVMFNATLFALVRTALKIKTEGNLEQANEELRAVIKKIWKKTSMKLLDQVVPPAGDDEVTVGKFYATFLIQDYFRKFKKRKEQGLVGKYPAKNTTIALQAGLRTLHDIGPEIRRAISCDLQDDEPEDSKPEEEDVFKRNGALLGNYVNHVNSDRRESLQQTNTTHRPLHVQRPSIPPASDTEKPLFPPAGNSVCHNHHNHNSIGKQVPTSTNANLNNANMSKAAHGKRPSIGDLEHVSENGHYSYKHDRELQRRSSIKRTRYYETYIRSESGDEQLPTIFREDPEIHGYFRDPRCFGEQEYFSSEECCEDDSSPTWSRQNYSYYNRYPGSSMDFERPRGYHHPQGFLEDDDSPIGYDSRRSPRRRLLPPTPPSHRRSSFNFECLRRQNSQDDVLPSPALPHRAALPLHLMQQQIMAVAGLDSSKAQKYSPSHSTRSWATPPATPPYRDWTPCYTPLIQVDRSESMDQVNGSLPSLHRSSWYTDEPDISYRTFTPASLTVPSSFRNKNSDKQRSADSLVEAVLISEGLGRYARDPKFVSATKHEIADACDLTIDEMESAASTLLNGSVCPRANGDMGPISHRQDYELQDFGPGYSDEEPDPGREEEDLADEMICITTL
Voltage-dependent L-type calcium channel subunit alpha-1D (Rattus norvegicus), sequence (P27732 whole entry): as above

For the molecule `CC1=C(C(=O)OC(C)C)C(c2cccc([N+](=O)[O-])c2)N(C(=O)OC(C)C)C(=O)N1` (racemic), the Ratio IC50 in series [1] worked out at 1. The values for the IC50 in [2] and in series [3] were 0.64 µM and 0.66 µM, respectively.
As to `COC(=O)C1=C(C)NC(C)=C(C(=O)OC(C)C)C1c1cccc2nonc12` (configuration not stated) [ISRADIPINE], in series [4], the Selectivity ratio is 0.69. Moreover, the Ratio IC50 in series [1] was 0.5. For the same molecule, the IC50 was found to be 0.107 µM in [2] and 0.221 µM in series [3].
`CSC1=NC(c2cccc([N+](=O)[O-])c2)C(C(=O)OC(C)C)=C(C)N1` (configuration not stated): in series [1], the Ratio IC50 is 0.2. The IC50 in series [2] was found to be 0.42 µM; in series [3], 1.86 µM.
The like results for `CC(C)OC(=O)C1=C(C(C)C)NC(=O)N(C(=O)OC(C)C)C1c1cccc([N+](=O)[O-])c1` (configuration not stated) were, in that order, 0.5, 1.93 µM and 4.31 µM.
For `COC(=O)C1=C(C)NC(=S)NC1c1cccc([N+](=O)[O-])c1` (configuration not stated), the half-maximal inhibitory concentration (IC50) in [2] is 55 µM; in series [3], greater than 100 µM.
On to `COC(=O)C1=C(C(C)C)NC(=O)N(C(=O)OC(C)C)C1c1cccc([N+](=O)[O-])c1` (configuration not stated), for which the Ratio IC50 in [1] amounted to 1. The 50% inhibitory concentration (IC50) in [2] was found to be 10.4 µM; in [3] it was 10.1 µM.
Take `COC(=O)C1=C(C(C)C)NC(=O)N(C(=O)C(C)C)C1c1cccc([N+](=O)[O-])c1` (configuration not stated): the IC50 was 56.6 µM in series [2] and greater than 100 µM in [3].
Take `CC1=C(C(=O)OC(C)C)C(c2cccc([N+](=O)[O-])c2)NC(=S)N1` (configuration not stated): the Ratio IC50 in series [1] turned out to be 0.7. For the same molecule, the IC50 in series [2] was determined as 10.7 µM; in series [3], 15.8 µM.
As for `COC(=O)N1C(=S)NC(C)=C(C(=O)OC(C)C)[C@@H]1c1cccc([N+](=O)[O-])c1`, the Ratio IC50 in [1] was found to be 0.8. Moreover, the figures for the concentration for half-maximal inhibition (IC50) in [2] and in series [3] were 9.87 µM and 12.8 µM, respectively.
As to `CC1=C(C(=O)OC(C)C)C(c2cccc([N+](=O)[O-])c2)NC(=O)N1` (configuration not stated), the concentration for half-maximal inhibition (IC50) in [2] was 58.1 µM; in series [3], 46.6 µM.
`CCOC(=O)N1C(=O)N(C(=O)OCC)C(c2cccc([N+](=O)[O-])c2)C(C(=O)OC)=C1C(C)C` (configuration not stated): the Ratio IC50 in series [5] came out at 1. For the same molecule, the IC50 in series [2] and in series [3] was 13.9 µM each time.
With `COC(=O)SC1=NC(C)=C(C(=O)OC(C)C)C(c2cccc([N+](=O)[O-])c2)N1C(=O)OC` (configuration not stated), in [1], the Ratio IC50 was 0.9. The concentration for half-maximal inhibition (IC50) in series [2] amounted to 1.02 µM; in series [3], 1.11 µM.
Taken in the same sequence, the figures for `COC(=O)N1C(SC)=NC(C)=C(C(=O)OC(C)C)C1c1cccc([N+](=O)[O-])c1` (configuration not stated) were 0.4, 5.54 µM and 10.7 µM.
On to `COC(=O)C1=C(C)OC(N)=C(C(=O)OC(C)C)C1c1cccc([N+](=O)[O-])c1` (configuration not stated), for which the Ratio IC50 in series [1] is 0.2. For the same molecule, the IC50 turned out to be 0.41 µM in series [2] and 1.82 µM in series [3].
Taken in the same sequence, the figures for `CC1=C(C(=O)OC(C)C)[C@H](c2cccc([N+](=O)[O-])c2)N(C(=O)OC(C)C)C(=O)N1` were 1.6, 3.07 µM and 1.96 µM.
Taken in the same sequence, the figures for `COC(=O)C1=C(C)NC(=O)N(C(=O)OC(C)C)C1c1cccc([N+](=O)[O-])c1` (configuration not stated) were 0.6, 2.48 µM and 4.6 µM.
With `COC(=O)C1=C(C)N=C(SC)NC1c1cccc([N+](=O)[O-])c1` (configuration not stated), in series [1], the Ratio IC50 is 0.3. In addition, the 50% inhibitory concentration (IC50) stood at 3.29 µM in series [2] and 10.6 µM in series [3].
`COC(=O)C1=C(C)N=C(SC)N(C(=O)OC(C)C)C1c1cccc([N+](=O)[O-])c1` (configuration not stated): the Ratio IC50 in series [1] turned out to be 3. Further, the 50% inhibitory concentration (IC50) was found to be 16.1 µM in series [2] and 5.58 µM in [3].
With `COC(=O)N1C(=O)NC(C)=C(C(=O)OC(C)C)C1c1cccc([N+](=O)[O-])c1` (racemic), in [1], the Ratio IC50 turned out to be 0.9. Besides, the concentration for half-maximal inhibition (IC50) is 2.48 µM in [2] and 2.96 µM in series [3].
In the case of `COC(=O)N1C(=O)N(C(=O)OC)C(c2cccc([N+](=O)[O-])c2)C(C(=O)OC(C)C)=C1C` (configuration not stated), the Ratio IC50 in [1] was 1.1. For the same molecule, the figures for the IC50 in series [2] and in series [3] were 6.13 µM and 5.88 µM, respectively.
For the molecule `CNC1=NC(C)=C(C(=O)OC(C)C)C(c2cccc([N+](=O)[O-])c2)N1C(=O)OC` (configuration not stated), the Ratio IC50 in series [1] was 0.8. Further, the concentration for half-maximal inhibition (IC50) worked out at 2.45 µM in series [2] and 3.25 µM in series [3].
Taken in the same sequence, the figures for `CNC1=NC(C)=C(C(=O)OC)C(c2cccc([N+](=O)[O-])c2)N1C(=O)OC(C)C` (configuration not stated) were 0.4, 1.81 µM and 4.22 µM.
`CCOC(=O)C1=C(NC(=O)C(C)C)OC(C)=C(C(=O)OC)C1c1cccc([N+](=O)[O-])c1` (configuration not stated): in series [1], the Ratio IC50 is 0.4. In addition, the results for the 50% inhibitory concentration (IC50) in [2] and in series [3] were 4.23 µM and 9.95 µM, respectively.
Taken in the same sequence, the figures for `COC(=O)N1C(=O)NC(C)=C(C(=O)OC(C)C)[C@@H]1c1cccc([N+](=O)[O-])c1` were 0.6, 21.7 µM and 35.1 µM.
Take `CC1=C(C(=O)OC(C)C)C(c2cccc([N+](=O)[O-])c2)N(C(=O)C(C)C)C(=O)N1` (configuration not stated): in series [1], the Ratio IC50 stood at 0.5. Further, the values for the IC50 in series [2] and in series [3] were 0.5 µM and 0.99 µM, respectively.
Taken in the same sequence, the figures for `COC(=O)C1=C(C)NC(=S)N(C(=O)OC(C)C)C1c1cccc([N+](=O)[O-])c1` (configuration not stated) were 0.2, 0.17 µM and 0.88 µM.
As to `CCOC(=O)C1=C(N)OC(C)=C(C(=O)OC)C1c1cccc([N+](=O)[O-])c1` (configuration not stated), the Ratio IC50 in series [1] is 0.2. In addition, the IC50 in series [2] stood at 0.58 µM; in series [3], 2.72 µM.
Taken in the same sequence, the figures for `COC(=O)N1C(=S)NC(C)=C(C(=O)OC(C)C)[C@H]1c1cccc([N+](=O)[O-])c1` were 0.9, 0.5 µM and 0.56 µM.
Taken in the same sequence, the figures for `CC1=C(C(=O)OC(C)C)C(c2cccc([N+](=O)[O-])c2)C(C(=O)OC(C)C)=C(N)O1` (configuration not stated) were 0.6, 0.86 µM and 1.39 µM.
As to `COC(=O)N1C(=O)NC(C)=C(C(=O)OC(C)C)[C@H]1c1cccc([N+](=O)[O-])c1`, the Ratio IC50 in series [1] came to 1.2. In addition, the 50% inhibitory concentration (IC50) in [2] is 2.36 µM; in series [3], 1.91 µM.
`COC(=O)C1=C(C(C)C)NC(=O)NC1c1cccc([N+](=O)[O-])c1` (configuration not stated): the IC50 in series [2] and in [3] was greater than 100 µM each time.
Regarding `CCOC(=O)C1=C(NC(C)=O)OC(C)=C(C(=O)OC)C1c1cccc([N+](=O)[O-])c1` (configuration not stated), the Ratio IC50 in [1] turned out to be 0.5. Also, the IC50 in series [2] worked out at 4.75 µM; in series [3] it was 10 µM.
As for `CC1=C(C(=O)OC(C)C)[C@@H](c2cccc([N+](=O)[O-])c2)N(C(=O)OC(C)C)C(=O)N1`, the Ratio IC50 in series [1] was determined as 2.1. The “inhibition (INH)” value in series [6] and in series [8] was “Active” each time. Further, the 50% inhibitory concentration (IC50) in series [2] worked out at 1.02 µM; in [3] it was 0.51 µM. Besides, the inhibition result in [7] and in [9] was “Active” in each case.
Turning to `COC(=O)C1=C(C)OC(NC(C)=O)=C(C(=O)OC(C)C)C1c1cccc([N+](=O)[O-])c1` (configuration not stated), the Ratio IC50 in [1] came to 0.5. In addition, the IC50 in [2] was 6.11 µM; in [3], 13.6 µM.
Taken in the same sequence, the figures for `COC(=O)N1C(=S)NC(C)=C(C(=O)OC(C)C)C1c1cccc([N+](=O)[O-])c1` (racemic) were 0.6, 0.35 µM and 0.55 µM.
Turning to `COC(=O)C1=C(C)NC(=O)NC1c1cccc([N+](=O)[O-])c1` (configuration not stated), the Ratio IC50 in series [1] came out at 0.6. The IC50 turned out to be 11.7 µM in series [2] and 18.9 µM in [3].
Taken in the same sequence, the figures for `CCOC(=O)N1C(=O)NC(C(C)C)=C(C(=O)OC)C1c1cccc([N+](=O)[O-])c1` (configuration not stated) were 0.6, 14.8 µM and 24.5 µM.

The term IC50 denotes the concentration at which inhibition is half-maximal.
